{"source": "ChEMBL document CHEMBL1123512", "about": "“Synthesis and biological activity of analogues of beta-chlornaltrexamine and beta-funaltrexamine at opioid receptors” (J Med Chem, 1986)", "key": {"[1]": {"target": "T1, Opioid receptors; mu/kappa/delta (Homo sapiens, UniProt P41145+P41143+P35372)", "T1 sequence (P35372 whole entry, looked up)": "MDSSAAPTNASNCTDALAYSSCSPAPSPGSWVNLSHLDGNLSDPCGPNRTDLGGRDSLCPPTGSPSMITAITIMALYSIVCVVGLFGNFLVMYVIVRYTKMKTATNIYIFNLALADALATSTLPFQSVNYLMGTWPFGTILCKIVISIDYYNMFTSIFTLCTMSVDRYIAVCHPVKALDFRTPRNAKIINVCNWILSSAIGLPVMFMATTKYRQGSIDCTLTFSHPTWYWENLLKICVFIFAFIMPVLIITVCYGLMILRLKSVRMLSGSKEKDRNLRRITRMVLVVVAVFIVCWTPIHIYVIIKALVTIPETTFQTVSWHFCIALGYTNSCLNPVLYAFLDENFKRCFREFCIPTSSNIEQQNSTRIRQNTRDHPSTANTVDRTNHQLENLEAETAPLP", "T1 sequence (P41143 whole entry, looked up)": "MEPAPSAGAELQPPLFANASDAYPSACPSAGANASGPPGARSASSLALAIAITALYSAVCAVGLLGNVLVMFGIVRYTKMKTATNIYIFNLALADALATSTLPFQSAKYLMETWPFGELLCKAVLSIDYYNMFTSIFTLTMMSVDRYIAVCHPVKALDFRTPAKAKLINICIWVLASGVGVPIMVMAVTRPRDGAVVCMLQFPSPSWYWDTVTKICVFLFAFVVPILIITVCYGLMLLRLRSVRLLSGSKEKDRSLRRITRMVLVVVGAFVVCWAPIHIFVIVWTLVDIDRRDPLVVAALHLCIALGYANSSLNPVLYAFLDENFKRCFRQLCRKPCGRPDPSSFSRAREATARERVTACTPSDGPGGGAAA", "T1 sequence (P41145 whole entry, looked up)": "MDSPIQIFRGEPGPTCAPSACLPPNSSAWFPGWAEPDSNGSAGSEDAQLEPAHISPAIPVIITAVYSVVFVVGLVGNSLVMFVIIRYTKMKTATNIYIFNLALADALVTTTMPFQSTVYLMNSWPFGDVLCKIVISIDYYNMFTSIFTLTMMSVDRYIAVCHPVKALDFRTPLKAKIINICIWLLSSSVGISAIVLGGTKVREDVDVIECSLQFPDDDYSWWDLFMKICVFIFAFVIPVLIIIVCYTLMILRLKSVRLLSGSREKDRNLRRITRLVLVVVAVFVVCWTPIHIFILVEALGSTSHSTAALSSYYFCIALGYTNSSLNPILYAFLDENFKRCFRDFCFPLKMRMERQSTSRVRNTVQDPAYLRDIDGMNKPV", "assay": "Percent inhibition against opioid receptor in electrically stimulated longitudinal muscle of guinea pig ileum at 100 nM", "assay_type": "tissue-based", "conditions": "Cavia porcellus, target entry is the homologue from another species"}, "[2]": {"target": "T1, Opioid receptors; mu/kappa/delta", "assay": "Irreversible antagonistic activity against opioid receptor in electrically stimulated longitudinal muscle of guinea pig ileum expressed as IC50 of morphine by IC50 of control", "assay_type": "functional, tissue-based", "method_in_brief": "(§1)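 Guinea pig ileum longitudinal muscle was exposed to ligand at 200 nM for 30 min, then washed thoroughly (30 times), and challenged with morphine or ethylketazocine (EK). The value is the agonist IC50 in the treated preparation divided by the control IC50 in the same preparation.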"}, "[3]": {"target": "T1, Opioid receptors; mu/kappa/delta", "assay": "(§2) Compound was tested for irreversible antagonistic activity against opioid receptor in mouse vas deferens", "assay_type": "functional, tissue-based"}, "[4]": {"target": "T1, Opioid receptors; mu/kappa/delta", "assay": "Irreversible antagonistic activity against opioid receptor in electrically stimulated longitudinal muscle of guinea pig ileum expressed as IC50 of EK by IC50 of control", "assay_type": "functional, tissue-based", "method_in_brief": "as §1"}, "[5]": {"target": "T2, Opioid receptor (Mus musculus) (UniProt P42866+P32300+P33534)", "T2 sequence (P32300 whole entry, looked up)": "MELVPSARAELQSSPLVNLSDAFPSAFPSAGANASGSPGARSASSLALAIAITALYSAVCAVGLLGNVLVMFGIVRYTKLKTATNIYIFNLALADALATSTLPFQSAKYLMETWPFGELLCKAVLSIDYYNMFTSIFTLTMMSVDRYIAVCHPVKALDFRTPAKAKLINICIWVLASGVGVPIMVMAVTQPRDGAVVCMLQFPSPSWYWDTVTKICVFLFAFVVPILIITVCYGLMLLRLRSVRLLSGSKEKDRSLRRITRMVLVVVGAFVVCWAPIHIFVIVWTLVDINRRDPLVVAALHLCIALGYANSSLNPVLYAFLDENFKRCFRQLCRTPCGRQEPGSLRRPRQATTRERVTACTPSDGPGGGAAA", "T2 sequence (P33534 whole entry, looked up)": "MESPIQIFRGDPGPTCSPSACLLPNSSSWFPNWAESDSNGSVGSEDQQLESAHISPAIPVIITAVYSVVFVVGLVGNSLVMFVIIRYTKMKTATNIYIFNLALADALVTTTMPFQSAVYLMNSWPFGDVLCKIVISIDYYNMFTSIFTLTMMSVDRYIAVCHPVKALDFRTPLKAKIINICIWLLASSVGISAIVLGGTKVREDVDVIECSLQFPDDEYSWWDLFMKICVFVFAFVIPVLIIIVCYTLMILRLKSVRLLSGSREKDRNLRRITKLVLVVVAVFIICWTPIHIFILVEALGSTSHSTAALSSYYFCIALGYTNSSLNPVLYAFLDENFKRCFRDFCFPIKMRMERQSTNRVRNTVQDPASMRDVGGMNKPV", "T2 sequence (P42866 whole entry, looked up)": "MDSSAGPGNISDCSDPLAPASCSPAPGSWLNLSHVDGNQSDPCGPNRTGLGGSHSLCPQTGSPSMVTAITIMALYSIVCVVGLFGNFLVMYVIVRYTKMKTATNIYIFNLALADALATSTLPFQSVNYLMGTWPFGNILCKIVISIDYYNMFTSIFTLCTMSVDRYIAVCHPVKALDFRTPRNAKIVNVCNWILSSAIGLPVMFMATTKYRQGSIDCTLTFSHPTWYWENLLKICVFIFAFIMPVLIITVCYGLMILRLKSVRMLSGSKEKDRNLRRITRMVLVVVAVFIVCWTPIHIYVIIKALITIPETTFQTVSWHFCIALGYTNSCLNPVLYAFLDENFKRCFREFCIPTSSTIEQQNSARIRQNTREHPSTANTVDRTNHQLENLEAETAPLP", "assay": "Percent inhibition against opioid receptor in mouse vas deferens at 1 uM", "assay_type": "tissue-based"}, "[6]": {"target": "T2, Opioid receptor (Mus musculus)", "assay": "Compound was tested for agonist activity against opioid receptor in mouse vas deferens", "assay_type": "functional, tissue-based"}, "[7]": {"assay": "Reversible antagonistic activity against opioid receptor in electrically stimulated longitudinal muscle of guinea pig ileum expressed as IC50 of morphine by IC50 of control", "assay_type": "functional", "method_in_brief": "(§3)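 In guinea pig ileum longitudinal muscle, morphine or ethylketazocine (EK) was tested in the presence of ligand at 10 nM, without washing. The value is the agonist IC50 in the treated preparation divided by the control IC50 in the same preparation.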"}, "[8]": {"target": "T1, Opioid receptors; mu/kappa/delta", "assay": "(§4) Compound was tested for agonist activity against opioid receptor in electrically stimulated longitudinal muscle of guinea pig ileum", "assay_type": "functional, tissue-based", "conditions": "Cavia porcellus, target entry is the homologue from another species"}, "[9]": {"assay": "Reversible antagonistic activity against opioid receptor in electrically stimulated longitudinal muscle of guinea pig ileum expressed as IC50 of EK by IC50 of control", "assay_type": "functional", "method_in_brief": "as §3"}, "[10]": {"target": "T1, Opioid receptors; mu/kappa/delta", "assay": "as §2", "assay_type": "functional, tissue-based", "remark": "listed apart in the source"}, "[11]": {"target": "T1, Opioid receptors; mu/kappa/delta", "assay": "Compound was tested for irreversible antagonistic activity against opioid receptor in mouse vas deferens expressed as IC50 of DADLE by IC50 of control", "assay_type": "functional, tissue-based"}, "[12]": {"target": "T1, Opioid receptors; mu/kappa/delta", "assay": "Compound was tested for irreversible antagonistic activity against opioid receptor in mouse vas deferens expressed as IC50 of morphine by IC50 of control", "assay_type": "functional, tissue-based"}, "[13]": {"target": "T1, Opioid receptors; mu/kappa/delta", "assay": "Percent inhibition against opioid receptor in electrically stimulated longitudinal muscle of guinea pig ileum at 1 uM", "assay_type": "tissue-based", "conditions": "Cavia porcellus, target entry is the homologue from another species"}, "[14]": {"target": "T2, Opioid receptor (Mus musculus)", "assay": "Percent inhibition against opioid receptor in mouse vas deferens at 3 uM", "assay_type": "tissue-based"}, "[15]": {"target": "T2, Opioid receptor (Mus musculus)", "assay": "Compound was tested for irreversible antagonistic activity against opioid receptor in mouse vas deferens at 3 uM", "assay_type": "functional, tissue-based"}, "[16]": {"target": "T1, Opioid receptors; mu/kappa/delta", "assay": "as §4", "assay_type": "functional, tissue-based, Cavia porcellus", "conditions": "target entry is the homologue from another species"}}}
{"smiles": "CCOC(=O)/C=C/C(=O)NCC(=O)NCC(=O)NCC(=O)N[C@@H]1CC[C@@]2(O)C3Cc4ccc(O)c5c4C2(CCN3CC2CC2)[C@H]1O5", "note": "(stereo partly specified)", "values": [{"measurement": "inhibition", "setting": "[1]", "result": 45, "unit": "%"}, {"measurement": "Ratio", "setting": "[2]", "result": 1.3}, {"measurement": "Ratio", "setting": "[3]", "result": 1.2}, {"measurement": "Ratio", "setting": "[4]", "result": 0.8}, {"measurement": "inhibition", "setting": "[5]", "result": 61, "unit": "%"}, {"measurement": "IC30", "setting": "[6]", "result": 0.02, "unit": "µM"}, {"measurement": "Ratio", "setting": "[7]", "result": 12.3}, {"measurement": "IC20", "setting": "[8]", "result": 0.01, "unit": "µM"}, {"measurement": "Ratio", "setting": "[9]", "result": 3.3}]}
{"smiles": "CCOC(=O)/C=C/C(=O)NCC(=O)NCC(=O)N[C@@H]1CC[C@@]2(O)C3Cc4ccc(O)c5c4C2(CCN3CC2CC2)[C@H]1O5", "note": "(stereo partly specified)", "values": [{"measurement": "inhibition", "setting": "[1]", "result": 45, "unit": "%"}, {"measurement": "Ratio", "setting": "[2]", "result": 3.9}, {"measurement": "Ratio", "setting": "[3]", "result": 4.3}, {"measurement": "Ratio", "setting": "[10]", "result": 1.2}, {"measurement": "Ratio", "setting": "[4]", "result": 1.3}, {"measurement": "inhibition", "setting": "[5]", "result": 59, "unit": "%"}, {"measurement": "IC30", "setting": "[6]", "result": 0.01, "unit": "µM"}, {"measurement": "Ratio", "setting": "[7]", "result": 16.8}, {"measurement": "IC20", "setting": "[8]", "result": 0.01, "unit": "µM"}, {"measurement": "Ratio", "setting": "[9]", "result": 4.8}]}
{"smiles": "CCOC(=O)/C=C/C(=O)NCC(=O)N[C@@H]1CC[C@@]2(O)C3Cc4ccc(O)c5c4C2(CCN3CC2CC2)[C@H]1O5", "note": "(stereo partly specified)", "values": [{"measurement": "Ratio", "setting": "[2]", "result": 0.6}, {"measurement": "Ratio", "setting": "[11]", "result": 0.8}, {"measurement": "Ratio", "setting": "[12]", "result": 1.8}, {"measurement": "Ratio", "setting": "[4]", "result": 2}, {"measurement": "inhibition", "setting": "[13]", "result": 42, "unit": "%"}, {"measurement": "IC30", "setting": "[6]", "result": 0.007, "unit": "µM"}, {"measurement": "inhibition", "setting": "[14]", "result": 56, "unit": "%"}, {"measurement": "Ratio", "setting": "[7]", "result": 2.5}, {"measurement": "IC30", "setting": "[8]", "result": 0.01, "unit": "µM"}, {"measurement": "Ratio", "setting": "[9]", "result": 2.5}]}
{"smiles": "O=C(CN(CCCl)CCCl)N[C@@H]1CC[C@@]2(O)C3Cc4ccc(O)c5c4C2(CCN3CC2CC2)[C@H]1O5", "note": "(stereo partly specified)", "values": [{"measurement": "inhibition", "setting": "[15]", "result": 54, "unit": "%"}, {"measurement": "Ratio", "setting": "[2]", "result": 27.4}, {"measurement": "Ratio", "setting": "[11]", "result": 4}, {"measurement": "Ratio", "setting": "[4]", "result": 12.3}, {"measurement": "inhibition", "setting": "[5]", "result": 55, "unit": "%"}, {"measurement": "IC30", "setting": "[6]", "result": 0.02, "unit": "µM"}, {"measurement": "IC50", "setting": "[16]", "result": 0.0038, "unit": "µM"}]}
